Screening results from PubChem BioAssay.
This is a sample that favours compounds with a hit; in the whole collection about 3.1% have one here.
MEKK2mut PB1 HTS = signal of MEK5 binding to mutant human MEKK2 PB1 domain; bead flow cytometry, Alexa488-MEK5 binding to MEKK2 mutant; 0.35% of 290,000 active; percent response, % at 10 µM; in the data active means percent response above about 24%, passing the limit was not always enough
Apaf-1 inh = human Apaf-1 inhibition. O14727. reconstituted apoptosome caspase-3 activity, DEVD-Rh110 fluorescence. inhibition, % at 20 µM. 0.71% of 330,000 active; active means inhibition of at least 40% at 20 µM
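Material: reconstituted apoptosome with Apaf-1, cytochrome c, caspase-9, procaspase-3, dATP; medium: pH 7.5 Hepes buffer with CHAPS, BSA, DTT; also added: cytochrome c and DEVD-Rh110 substrate; timing: 30 min plus 50 min, RT; signal: Rh110 fluorescence intensity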
MEKK3 PB1 HTS = modulators (inhibitors or enhancers) of MEK5 binding to human MEKK3 PB1 domain | Q99759 | bead-based flow cytometry, Alexa488-MEK5 binding to MEKK3; actives lie on both sides; 0 = blocked by unlabeled MEK5, 100 = vehicle | binding response (% of control), % at 10 µM | 1.4% of 290,000 active | AID 1529;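 active means binding response more than 3 SD above or below the average of its plate-row segment, actives on both sides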;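 further: Alexa488 bead fluorescence after subtracting the streptavidin-only scavenger bead signal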
UBC13 polyUb = inhibitors of human UBC13 polyubiquitin chain formation; TR-FRET; inhibition, % at 20 µM; P61088; 0.47% of 330,000 active; in the data active means inhibition above about 45%, passing the limit was not always enough
MEKK2wt PB1 HTS = raises or lowers MEK5 binding to wildtype human MEKK2 PB1 domain. Q9Y2U5. bead flow cytometry, Alexa488-MEK5 binding to MEKK2 WT; actives lie on both sides. binding response (% of control), % at 10 µM. 1.1% of 290,000 active; in the data active means binding response below about 67% or above about 130%
PREPL inh = human PREPL enzyme inhibition | Q4J6C6 | recombinant PREPL, fluorescence polarization activity-based probe | inhibition, % at 5.96 µM | 0.68% of 320,000 active | AID 2751; in the data active means inhibition above about 43%
Target sequence (Q4J6C6 whole entry, looked up): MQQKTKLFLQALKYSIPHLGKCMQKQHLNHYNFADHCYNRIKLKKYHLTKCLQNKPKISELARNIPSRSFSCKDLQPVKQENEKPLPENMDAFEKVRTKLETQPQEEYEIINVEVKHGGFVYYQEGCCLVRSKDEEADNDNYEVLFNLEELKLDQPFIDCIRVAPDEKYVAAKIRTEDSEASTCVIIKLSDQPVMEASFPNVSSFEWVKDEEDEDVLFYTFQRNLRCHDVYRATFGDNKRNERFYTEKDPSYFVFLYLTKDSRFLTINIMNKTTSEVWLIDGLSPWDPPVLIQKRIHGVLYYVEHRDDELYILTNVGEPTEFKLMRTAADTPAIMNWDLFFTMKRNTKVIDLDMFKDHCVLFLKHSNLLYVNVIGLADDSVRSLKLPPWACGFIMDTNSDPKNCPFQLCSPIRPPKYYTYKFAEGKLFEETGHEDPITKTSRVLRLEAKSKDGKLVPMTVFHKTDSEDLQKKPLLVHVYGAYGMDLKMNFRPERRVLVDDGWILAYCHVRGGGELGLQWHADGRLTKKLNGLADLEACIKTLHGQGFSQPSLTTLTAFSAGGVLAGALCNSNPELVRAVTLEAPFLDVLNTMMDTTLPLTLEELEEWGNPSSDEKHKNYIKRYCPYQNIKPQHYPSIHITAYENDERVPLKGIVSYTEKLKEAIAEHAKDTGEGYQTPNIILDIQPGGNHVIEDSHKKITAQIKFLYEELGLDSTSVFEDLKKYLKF
MEKK2wt confirm = raises or lowers MEK5 binding to wildtype human MEKK2, retest; shares compounds with MEKK3 PB1 HTS; bead flow cytometry, Alexa488-MEK5 binding to MEKK2 WT; actives lie on both sides; binding response (% of control), % at 10 µM; 2.4% of 5,900 active; AID 1892; in the data active means binding response below about 16% or above about 210%; inactive means in between
MEKK2mut confirm = signal of MEK5 binding to mutant human MEKK2, retest | shares compounds with MEKK3 PB1 HTS | bead flow cytometry, Alexa488-MEK5 binding to MEKK2 mutant | percent response, % at 10 µM | 2% of 5,900 active | AID 1893; in the data active means percent response mostly above about 71%, no sharp cut-off; inactive means mostly below about 38%;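 further: higher means compound restores mutant binding toward wildtype level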
MEKK3-MEK5 inh = MEKK3-MEK5 PB1 inhibition, single concentration confirmation; shares compounds with MEKK3 PB1 HTS; bead flow cytometry, Alexa488-MEK5 binding to MEKK3; hits give low values; binding response (% of control), % at 10 µM; 1.8% of 5,900 active;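 active means binding response below 72% of control, or above a set upper limit, though filed actives all read lower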
A number is an active result; i = inactive; nt = no result shown; [ ] = remark or other dose.

SMILES	MEKK2mut PB1 HTS	Apaf-1 inh	MEKK3 PB1 HTS	UBC13 polyUb	MEKK2wt PB1 HTS	PREPL inh	MEKK2wt confirm	MEKK2mut confirm	MEKK3-MEK5 inh
CCOC(=O)c1cc(S(=O)(=O)N2CCC(C)CC2)cn1C	i	i	i	i	i	i	nt	nt	nt
COc1cc(N2CCCC2)c(OC)cc1/C=C(/C#N)c1ccc(Br)cc1	189	i	i	i	i	i	i	i	i
CN(C)CCCN(C(=O)/C=C/c1cccs1)c1nc2c(F)cccc2s1	i	nt	i	nt	i	nt	nt	nt	nt
CN(C)S(=O)(=O)c1cccc(NC(=O)Cc2ccc(-c3ccccc3)cc2)c1	i	i	i	i	i	i	nt	nt	nt
CCS(=O)(=O)Nc1cccc(C2=NN(S(C)(=O)=O)C(c3ccccc3)C2)c1 (centres undefined)	54.0	i	18.0[inhibitor]	i	i	i	i	i	i
COc1cc(/C=N/OCC(=O)Nc2ccc(OC(F)F)cc2)ccc1OCc1ccccc1	i	i	135.0	i	i	i	i	i	i
Cc1ccc(NC(=O)c2c3c(nc4ccccc24)CCC3)cc1	i	i	72[inhibitor]	i	i	i	i	i	i
S=C(NCCN1CCOCC1)Nc1ccc(Br)cc1	i	i	145.0	i	i	i	i	i	i
COc1ccc(CCNc2cc(C)nc3c(-c4ccc(Cl)cc4)cnn23)cc1OC	i	i	136	i	i	i	i	i	i
CC(C)C(=O)Nc1nnc(SCC(=O)NCc2ccco2)s1	i	i	139.0	i	i	i	i	i	i
Cc1c(Cl)cnc(NC(=O)CSc2nncs2)c1Cl	i	i	144.0	i	i	i	i	i	i
COCCN(C(=O)c1cccc(OC)c1)c1nnc(-c2ccncc2)s1	i	i	i	i	i	i	nt	nt	nt
Cc1occc1-c1nnc(SCC(=O)Nc2ccc(F)cc2)n1Cc1ccccc1	i	i	2.0[inhibitor]	i	2.0[inhibitor]	i	i	i	i
CC1CC(C)CN(CCCNC(=O)C2CCN(S(=O)(=O)N3CCCCC3)CC2)C1 (centres undefined)	i	i	123.0	i	i	i	i	i	i
CCCn1c(O)c(C=Nc2ccccc2)sc1=S	i	i	i	i	i	i	nt	nt	nt
O=C(NCc1ccccc1)C1=C[C@H](c2coc3ccccc3c2=O)C[C@H](OCc2ccc(CO)cc2)O1	i	i	i	i	i	i	nt	nt	nt
COCCNC(=O)CN(c1cc(Cl)ccc1OC)S(=O)(=O)c1ccc(C)c([N+](=O)[O-])c1	i	i	128	i	i	i	12[inhibitor]	i	71
N#Cc1c(SCC(=O)Nc2ccccc2)nsc1SCC(=O)Nc1ccccc1	i	i	i	i	i	i	nt	nt	nt
Cc1ccc(C(=O)N2C(=S)C(c3ccc(F)cc3)=NC23CCN(C)CC3)cc1	i	i	i	i	151.0	i	i	i	i
N#CNC(=Nc1cccc(Cl)c1)Oc1ccccc1	i	i	i	i	i	i	nt	nt	nt
CC1(C)Cc2c(ccc3ccccc23)-c2nnc(-c3cccnc3)n21	i	i	0.0[inhibitor]	i	-8.0[inhibitor]	i	i	i	i
CCc1nnc(NC(=O)/C=C/c2ccco2)s1	i	i	131	i	i	i	i	i	i
Nc1ccc2nc(-c3ccc(-c4nc5ccc(N)cc5[nH]4)cc3)[nH]c2c1	i	i	53[inhibitor]	i	65[inhibitor]	i	i	i	71
O=C(C[n+]1cc(-c2ccc(Cl)cc2)n2c1CCC2)Nc1nc(-c2ccc(F)cc2)cs1	i	i	i	i	177	i	i	i	i
Cc1cccc(C)c1NC(=O)CCn1cnc2ccccc2c1=O	i	i	1.0[inhibitor]	i	-2.0[inhibitor]	i	i	i	i
Cc1ccccc1OCC(=O)N/N=C/c1cccc(Oc2ccc([N+](=O)[O-])cc2[N+](=O)[O-])c1	i	i	132	i	i	i	i	i	i
Cc1cc(NC(=O)c2cccc(Br)c2)no1	nt	i	nt	i	nt	i	nt	nt	nt
